A selection: hits, their analogues and other compounds. The true share with any hit is near 0.83%.
V1R ag counter: counter-screen for oxytocin receptor agonists: human V1a receptor agonists. P37288. CHO-V1R cells, Fluo-8 calcium fluorescence, agonist mode; 0% DMSO, 100% 3 nM vasopressin. activation, % at 3 µM. hit rate 0.25% among 320,000. AID 2797;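 active = activation above the mean activation of all tested compounds plus 3 SD, per screening run, cut at about 20% in these data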;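 note: signal is peak over basal fluorescence ratio across a 100 second FLIPR read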
TRPN1 ag: activates the zebrafish TRPN1 channel | HEK293 zebrafish TRPN1-YFP, Fluo-8 calcium fluorescence; 100% = response to 87 µM carbachol | activation, % at 3 µM | hit rate 0.18% among 220,000;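 active = activation above its plate's cutoff, the mean activation of test wells on that plate plus 3 SD, cut at about 19% in these data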
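Material: zebrafish TRPN1-YFP in HEK293 cells; Doses: single test compound dose, 3 µM nominal, 0.3% DMSO; Timing: dye loading 1 h at 37 °C, then 30 min room temperature; Technique: intracellular calcium fluorescence with Fluo-8; Benchmarks: high carbachol 87 µM, low DMSO alone.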
OXTR ag: human OXTR agonism. P30559. CHO-OTR cells, Fluo-8 calcium fluorescence; normalized: DMSO 0%, oxytocin 100%. activation, % at 3 µM. hit rate 0.32% among 320,000;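 active = activation above the mean of all tested compounds plus 3 SD, cutoff set per screening run, cut at about 20% in these data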;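 note: peak over basal fluorescence ratio from a 100 s FLIPR kinetic read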
TRPML3 agonist: human mucolipin-3 channel agonism | Q8TDD5 | HEK293 TRPML3-YFP, Fluo-8 calcium fluorescence; 100% = the carbachol control signal | activation, % at 3 µM | hit rate 0.29% among 220,000;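 active = activation above its plate's cutoff, the mean activation of the plate's test wells plus 3 SD, cut at about 12% in these data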
Target sequence (Q8TDD5 whole entry, looked up): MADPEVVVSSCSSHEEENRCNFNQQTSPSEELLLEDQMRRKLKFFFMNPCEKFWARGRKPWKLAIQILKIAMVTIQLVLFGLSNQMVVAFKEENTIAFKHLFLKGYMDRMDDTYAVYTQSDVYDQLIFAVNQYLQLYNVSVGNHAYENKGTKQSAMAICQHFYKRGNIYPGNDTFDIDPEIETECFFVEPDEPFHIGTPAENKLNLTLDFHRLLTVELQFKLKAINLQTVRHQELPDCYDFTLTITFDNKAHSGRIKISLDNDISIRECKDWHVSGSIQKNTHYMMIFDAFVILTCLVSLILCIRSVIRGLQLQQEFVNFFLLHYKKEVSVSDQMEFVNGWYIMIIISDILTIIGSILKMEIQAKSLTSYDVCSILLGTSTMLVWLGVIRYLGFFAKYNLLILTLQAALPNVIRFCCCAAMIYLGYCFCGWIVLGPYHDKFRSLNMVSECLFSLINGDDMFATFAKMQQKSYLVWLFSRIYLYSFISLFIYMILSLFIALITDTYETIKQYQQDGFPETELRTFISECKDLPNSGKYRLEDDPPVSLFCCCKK
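Test system: TRPML3-YFP stable HEK293 cells. Doses: single point at 3 µM. Incubation: dye loading 1 h 37 °C then 30 min ambient, 125 s read. Signal: Fluo-8 calcium dye fluorescence, ex 470-495, em 515-575 nm. Measure: percent activation from peak-to-basal fluorescence ratio, scaled between DMSO and carbachol.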
CRFBP-R2 agonist: agonists of human CRF-binding protein/CRF-R2 receptor complex | HEK293 CRF-R2/CRF-BP, calcium dye fluorescence (FLIPR); percent of saturating CRF peptide response | activation, % at 13.2 µM | hit rate 0.46% among 350,000;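 active = activation of at least 50%, plus an integration ratio under a set limit after plate pattern correction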
OXTR potentiate: human OXTR potentiation; hit rate 0.061% among 320,000; P30559; CHO-OTR cells, Fluo-8 calcium fluorescence, potentiator mode; 0% = oxytocin EC15, 100% = EC100; activation, % at 3 µM;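 active = activation above that plate's cutoff, the mean activation of tested compounds plus 3 SD, cut at about 6.6% in these data, passing the limit was not always enough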
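Assay system: CHO cell line stably expressing human OTR. Reagent: EC15 oxytocin agonist. Dosing: single dose, 3.0 µM nominal final compound concentration. Timing: compound 6 min at room temperature before oxytocin, 100 s read. Signal: kinetic Fluo-8 calcium fluorescence. Controls: oxytocin EC15 low and EC100 high.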
Hits are given with their value; - = inactive; . = no result given; + = active, no number; ! = not active in a repeat.

SMILES | V1R ag counter | TRPN1 ag | OXTR ag | TRPML3 agonist | CRFBP-R2 agonist | OXTR potentiate
O=C(Nc1nc2c(s1)CN(Cc1ccccc1)CC2)c1cccc(S(=O)(=O)N2CCc3ccccc32)c1 | - | - | - | - | 93 | -
O=c1c2ccc(Cl)cc2nc(-c2cccc(C(F)(F)F)c2)n1O | - | - | - | - | 69 | -
Nc1nonc1-n1nnc(C(=O)N/N=C/c2cccs2)c1-c1ccc2c(c1)OCO2 | 52 | . | 35 | . | - | -
CN(CC(=O)Nc1ccccc1C(F)(F)F)C(=O)C1CC1 | - | . | - | . | - | -
COc1ccc(C2C=C(c3ccc(Br)s3)Nc3ncnn32)cc1OC (configuration not stated) | - | - | 23 | - | . | -
CCOC(=O)c1c(CN2CCCCC2)oc2ccc(OC)cc12 | - | - | - | - | - | -
Fc1ccc(Br)cc1C1C=C(c2cccnc2)Nc2ncnn21 (configuration not stated) | - | - | - | - | 53 | -
CC1(C)C[C@H]2C3=CCC4[C@@]5(C)CC[C@H](O[C@@H]6O[C@H](C(=O)O)[C@@H](O)[C@H](O)[C@H]6O)[C@@](C)(CO)C5CC[C@@]4(C)[C@]3(C)C[C@H](O)[C@@]2(CO)[C@@H](O)[C@@H]1O (some centres not stated) | - | . | - | . | - | -
CCOC(=O)c1[nH]cnc1C(=O)Nc1cccc(OC)c1 | - | - | - | - | - | -
COc1ccc(C(=O)NC(=S)NNC(=O)c2ccc(C)cc2)cc1 | 108 | . | 82 | . | 132 | -
Cc1cccc(C(=O)NNC(=O)c2ccc(-c3ccccc3)cc2)c1 | - | - | - | - | - | -
Cc1c(-n2cc(C(=O)c3cc(F)ccc3O)cc(C#N)c2=O)c(=O)n(-c2ccccc2)n1C | - | - | - | - | 51 | -
COC1C(CO)OC(n2c3c(Cl)cccc3c3c4c(c5c6cccc(Cl)c6[nH]c5c32)C(=O)NC4=O)C(O)C1O (configuration not stated) | . | . | . | . | 67 | .
CCN1CCc2c(sc(NC(=O)c3ccc(S(=O)(=O)N(CC)c4ccccc4)cc3)c2C(N)=O)C1 | - | . | - | . | 201 | -
CCOc1ccc2noc3c2c1C(=O)c1ccccc1-3 | 75 | - | 59 | - | - | -
COc1cccc(C2=CC(=O)CC(C)(C)C2)n1 | - | . | - | . | - | -
Cc1cc(C(=O)COc2cccc3cccnc23)c(C)n1C | - | - | - | - | 190 | -
COc1ccc(C2=CC(c3ccc(OC)c(OC)c3)n3nnnc3N2)c(OC)c1 (configuration not stated) | - | - | - | - | 88 | -
OC(CN1CCCCC1)c1ccc2c3c(cccc13)CC2 (configuration not stated) | . | . | . | . | - | .
COc1ccc(Cl)cc1NC(=O)CN(C)C(=O)CSc1ccc2c(c1)OCCO2 | - | . | - | . | - | -
Cc1ccc(S(=O)(=O)N2CCC(C(=O)OCC(=O)N(Cc3ccccc3)C(C)C)CC2)cc1C | . | . | . | . | - | .
COc1ccc(OC)c(N(CC(=O)NCCSC2CCCCC2)S(=O)(=O)c2ccccc2)c1 | - | . | - | . | - | -
CC1=CC(c2ccc(Cl)cc2)n2nc(N3C(=O)CCC3=O)nc2N1 (configuration not stated) | - | - | - | - | - | -
CC(C)(C)NC(=O)C(c1ccc(O)cc1)N(Cc1ccc2c(c1)OCO2)C(=O)CCl (configuration not stated) | . | . | . | . | - | .
CCCn1c(=O)c(C(=O)NNC(=O)c2ccc(Cl)cc2Cl)c(O)c2ccccc21 | - | . | - | . | 70 | -
SMILES | V1R ag counter | TRPN1 ag | OXTR ag | TRPML3 agonist | CRFBP-R2 agonist | OXTR potentiate
C[C@@H]1CN([C@@H](C)CO)S(=O)(=O)c2ccc(Br)cc2O[C@@H]1CN(C)S(=O)(=O)c1cn(C)cn1 | . | . | . | . | - | .
CC(C)c1nnc(N2C(=O)C(O)=C(C(=O)c3cccs3)C2c2ccccc2)s1 (configuration not stated) | . | 183 | . | 114 | 196 | .
O=C1c2ccccc2-c2onc3ccc(NCc4ccco4)c1c23 | 35 | - | 58 | - | 148 | -
CN(C(=O)c1cccc(NC(=O)Cc2ccc(NC(=O)C3CCN(C(=O)C4CC4)CC3)cc2)c1)C1CCCCC1 | . | . | . | . | - | .
CC1CCc2nn(CC(=O)NCc3ccc(F)cc3)cc2C1 (configuration not stated) | - | - | - | - | - | -
COc1ccc(NC(=O)/C(C#N)=C\c2ccc(N3CCOCC3)o2)cc1 | 117 | 49 | 70 | 40 | 223 | -
O=C1C(Cl)=C(NCc2ccco2)C(=O)c2ccccc21 | . | . | . | . | - | .
Cc1ccc(NS(=O)(=O)c2ccccc2)c(NS(=O)(=O)c2ccccc2)c1 | . | . | . | . | - | .
O/C=c1\ccc2cccc3nc(C(F)(F)F)nc1c23 | - | . | - | . | 97 | -
Cc1ccc(Sc2ccc(S(=O)(=O)Nc3ccc(C(=O)O)cc3)cc2)cc1C | 21 | . | 25 | . | - | -
OCCCc1nc2n(n1)C(c1cccs1)C=C(c1ccc(Br)cc1)N2 (configuration not stated) | 109 | - | 160 | - | . | -
Cc1ccc2nc(N(CCCN(C)C)C(=O)CS(=O)(=O)c3ccccc3)sc2c1 | - | . | - | . | - | -
Brc1ccc(C2=CC(c3cccs3)n3ncnc3N2)cc1 (configuration not stated) | 75 | - | 75 | - | 318 | -
CC(C)CN(C1CCS(=O)(=O)C1)S(=O)(=O)c1ccc(C(C)C)cc1 (configuration not stated) | - | . | - | . | - | -

Bioassay records (PubChem BioAssay)
